We go through twelve compounds from ChEMBL document CHEMBL1687853, “Increased glycolytic ATP synthesis is associated with tafenoquine resistance in Leishmania major” (Antimicrob Agents Chemother, 2011).

In data set [1] the test system is Leishmania major. As to the kind of experiment: Resistant index, ratio of EC50 for tafenoquine-resistant promastigotes of Leishmania major R4 to EC50 for promastigotes of Leishmania major MHOM/JL/80/Friedlin. In kind it is functional. The gist of the method:
(§1)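 L. major Friedlin promastigotes, wild type or TFQ-resistant R4, were grown at 28°C in modified RPMI 1640 with 20% heat-inactivated FBS. R4 was selected stepwise from 2.5 to 4 μM TFQ over 10 weeks and kept in 4 μM. Parasites were exposed to increasing drug concentrations for 72 h at 28°C and viability was read by MTT. EC50 is 50% growth inhibition; resistance index is the R4/WT EC50 ratio.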

For data set [2], the system named is Leishmania major. The data set is described as follows: Antileishmanial activity against wild type promastigotes of Leishmania major MHOM/JL/80/Friedlin assessed as inhibition of parasite growth after 72 hrs by MTT assay. In kind it is functional, organism-based. In outline:
as §1

The subject of data set [3] is Leishmania major. As to the kind of experiment: Antileishmanial activity against tafenoquine-resistant promastigotes of Leishmania major R4 assessed as inhibition of parasite growth after 72 hrs by MTT assay. Type of data set: functional, organism-based. The settings on record: R4, 72 h. The gist of the method: as §1
(In general: Tetrazolium dyes change colour on reduction, which living cells bring about.)

The test system of data set [4] is Leishmania major. The data set is described as follows: Induction of acidification in tafenoquine-resistant promastigotes of Leishmania major R4 assessed as decrease of pH at 5 uM after 30 mins. Type of data set: functional, organism-based. The gist of the method: (§2)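 R4 or revertant promastigotes (R4 grown 1 month drug-free) were loaded with BCECF-AM (5 μg/ml, 30 min, 28°C) and washed. Cells at 2 × 10^7/ml in culture medium then received 5 μM TFQ or 20 mM sodium azide for 1–30 min. pHi came from the 490/440 nm excitation ratio (emission 535 nm), calibrated with nigericin-treated cells at set pH values.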

For data set [5], the system named is Leishmania major. The data set is described as follows: Drug uptake in promastigotes of tafenoquine-resistant promastigotes of Leishmania major revert R4 at 5 uM after 5 mins by spectrofluorometric technique. In kind it is ADME, organism-based. The settings on record: in vivo.
For data set [6], the system named is Leishmania major. The data set is described as follows: Drug uptake in promastigotes of tafenoquine-resistant promastigotes of Leishmania major R4 at 2.5 uM after 5 mins by spectrofluorometric technique. In kind it is ADME, organism-based. The settings on record: in vivo.
Data set [7] concerns Leishmania major. As to the kind of experiment: Drug uptake in promastigotes of tafenoquine-resistant promastigotes of Leishmania major R4 assessed per mg of protein at 5 uM after 15 mins by spectrofluorometric technique in presence of ammonium chloride. The settings on record: in vitro, 0.25 h.
Data set [8] relates to Leishmania major. As to the kind of experiment: Drug uptake in promastigotes of tafenoquine-resistant promastigotes of Leishmania major revert R4 assessed per mg of protein at 5 uM after 15 mins by spectrofluorometric technique in presence of ammonium chloride. The settings on record: in vitro, 0.25 h.
The test system of data set [9] is Leishmania major. As to the kind of experiment: Effect on ATP synthesis in tafenoquine-resistant promastigotes of Leishmania major R4 assessed as increase of ATP level at up to 20 uM after 60 mins by celltiter- glo luminescent assay. Type of data set: functional, organism-based. In outline:
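Promastigotes at 4 × 10^6/ml were incubated in culture medium with 1, 2, 5, 10 or 20 μM TFQ for 60 min. ATP was measured by CellTiter-Glo: an aliquot was mixed with an equal volume of reagent, held 10 min in the dark, and luminescence was read.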

Data set [10] deals with Leishmania major. As to the kind of experiment: Drug uptake in promastigotes of tafenoquine-resistant promastigotes of Leishmania major revert R4 assessed per mg of protein at 5 uM after 15 mins by spectrofluorometric technique. The settings on record: in vivo, 0.25 h. Type of data set: ADME, organism-based. In outline: (§3)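 Promastigotes at 2 × 10^7/ml were given 5 μM TFQ for 15 min at 28°C in culture medium, washed twice with PBS and lysed in 10% SDS, pH 4. TFQ was read fluorimetrically with excitation at 340 nm and emission at 360–460 nm. For the alkalinization condition, parasites were pretreated with 20 mM NH4Cl for 1 min and then given TFQ in the continued presence of NH4Cl for 15 min.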

The test system of data set [11] is Leishmania major. As to the kind of experiment: Induction of acidification in tafenoquine-resistant promastigotes of Leishmania major revert R4 assessed as decrease of pH at 5 uM after 30 mins. In kind it is functional, organism-based. The gist of the method:
as §2

Data set [12] concerns Leishmania major. The data set is described as follows: Induction of acidification in tafenoquine-resistant promastigotes of Leishmania major R4 assessed as decrease of pH at 20 mM after 30 mins. In kind it is functional, organism-based. In outline: as §2
Data set [13] deals with Leishmania major. The data set is described as follows: Effect on ATP synthesis in wild type promastigotes of Leishmania major MHOM/JL/80/Friedlin assessed as decrease of ATP level up to 20 uM after 60 mins by celltiter- glo luminescent assay. Type of data set: functional, organism-based. In outline: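 Promastigotes at 4 × 10^6/ml were held in culture medium with TFQ at 1, 2, 5, 10 or 20 µM for 60 min. Cells were mixed 1:1 with CellTiter-Glo and kept 10 min in the dark. Luminescence, proportional to ATP, was then read.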

Data set [14] concerns Leishmania major. The data set is described as follows: Drug uptake in promastigotes of tafenoquine-resistant promastigotes of Leishmania major R4 assessed per mg of protein at 5 uM after 15 mins by spectrofluorometric technique. In kind it is ADME, organism-based. The settings on record: in vivo, 0.25 h. The gist of the method: as §3
The test system of data set [15] is Leishmania major. As to the kind of experiment: Drug uptake in wild type promastigotes of Leishmania major MHOM/JL/80/Friedlin assessed per mg of protein at 5 uM after 15 mins by spectrofluorometric technique in presence of ammonium chloride. The settings on record: in vivo, 0.25 h.
Data set [16] relates to Leishmania major. The data set is described as follows: Drug uptake in wild type promastigotes of Leishmania major MHOM/JL/80/Friedlin at 2 uM after 5 mins by spectrofluorometric technique. The settings on record: in vivo. Type of data set: ADME, organism-based.
Data set [17] has as its system Leishmania major. The data set is described as follows: Induction of acidification in wild type promastigotes of Leishmania major MHOM/JL/80/Friedlin assessed as decrease of pH at 5 uM after 30 mins. In kind it is functional, organism-based. The gist of the method: (§4)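 Promastigotes were loaded with BCECF-AM (5 µg/ml) in pH 7.4 standard buffer for 30 min at 28°C and washed twice. Cells at 2 × 10^7/ml in culture medium then received 20 mM sodium azide or 5 µM TFQ for 1, 3, 5, 10 or 30 min. The ratio at excitation 490/440 nm, emission 535 nm, was converted to pHi with a nigericin calibration curve.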

The test system of data set [18] is Leishmania major. The data set is described as follows: Induction of acidification in tafenoquine-resistant promastigotes of Leishmania major revert R4 assessed as decrease of pH at 20 mM after 30 mins. Type of data set: functional, organism-based. In outline:
as §2

Data set [19] deals with Leishmania major. As to the kind of experiment: Induction of acidification in wild type promastigotes of Leishmania major MHOM/JL/80/Friedlin assessed as decrease of pH at 20 mM after 30 mins. Type of data set: functional, organism-based. In outline: as §4
Data set [20] deals with Leishmania major. The data set is described as follows: Drug uptake in wild type promastigotes of Leishmania major MHOM/JL/80/Friedlin assessed per mg of protein at 5 uM after 15 mins by spectrofluorometric technique. Type of data set: ADME, organism-based. The settings on record: in vivo, 0.25 h. In outline: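 L. major Friedlin promastigotes, grown 48 h at 28°C in RPMI 1640 with 20% iFBS, were used at 2 × 10^7/ml. Cells were exposed to 5 µM TFQ for 15 min at 28°C in culture medium, washed twice in PBS and lysed in 10% SDS, pH 4. Emission was read at 360–460 nm with excitation at 340 nm.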

Structures are written as SMILES. Activity calls are given as the source filed them. No cut-off for these calls is given here.

One may read the EC50 as the concentration giving half of the maximal effect. Turning to `OC(c1cc(C(F)(F)F)nc2c(C(F)(F)F)cccc12)C1CCCCN1` (stereo not drawn) [MEFLOQUINE], the “Ratio EC50” value in [1] stood at 1.1. Also, the EC50 in data set [2] came to 12.5 µM; in data set [3], 13.9 µM.
Take `CCN(CC)CCCCCCNc1cc(OC)cc2c(C)ccnc12.Cl.Cl`: the “Ratio EC50” value in data set [1] stood at 2. In addition, the EC50 in data set [2] amounted to 12 µM; in data set [3] it was 24.5 µM.
The corresponding values for `C[C@@H]1[C@H](O)[C@@H](C)/C=C/C=C/C=C/C=C/C=C/C=C/C=C/[C@H](O[C@@H]2O[C@H](C)[C@@H](O)[C@H](N)[C@@H]2O)C[C@@H]2O[C@](O)(C[C@@H](O)C[C@@H](O)[C@H](O)CC[C@@H](O)C[C@@H](O)CC(=O)O[C@H]1C)C[C@H](O)[C@H]2C(=O)O` [AMPHOTERICIN B] are 1.7, 1.87 µM and 3.16 µM.
In the case of `COc1cc(NC(C)CCCN)c2ncccc2c1` (stereo not drawn) [PRIMAQUINE], in [1], the “Ratio EC50” value stood at 1.9. In addition, the EC50 in data set [2] amounted to 27.7 µM; in data set [3] it was 53 µM.
For the compound `N=C(N)c1ccc(OCCCCCOc2ccc(C(=N)N)cc2)cc1` [PENTAMIDINE], the “Ratio EC50” value in [1] is given as 1.8. For the same compound, the results for the EC50 in data set [2] and in data set [3] were 0.28 µM and 0.45 µM, respectively.
In the case of `CC(=O)N1CCN(c2ccc(OCC3COC(Cn4ccnc4)(c4ccc(Cl)cc4Cl)O3)cc2)CC1` (stereo not drawn) [KETOCONAZOLE], in data set [1], the “Ratio EC50” value is 1.4. For the same compound, the EC50 in data set [2] stood at 20 µM; in data set [3] it was 28.1 µM.
The corresponding values for `C=C[C@H]1CN2CC[C@H]1C[C@H]2[C@H](O)c1ccnc2ccc(OC)cc12` [QUININE] are 1, 9.41 µM and 9.53 µM.
`COc1cc(C)c2c(Oc3cccc(C(F)(F)F)c3)c(OC)cc(NC(C)CCCN)c2n1` (stereo not drawn) [TAFENOQUINE]: the result in data set [4] and in data set [12] was inactive. For the same compound, the Drug uptake entry in [5] was “Active”; in data set [6] it was “Active”; in data set [7], 8462 a.u; in data set [8], 8524 a.u; in data set [10], 9657 a.u; in data set [14], 8809 a.u. Further, the Drug uptake is 7009 a.u in [15], “Active” in [16] and 10775 a.u in [20]. Also, the “Ratio EC50” value in [1] is given as 2.5. The outcome in [9], in data set [11], in data set [13], in data set [17], in data set [18] and in data set [19] was Active. The EC50 amounted to 2.24 µM in data set [2] and 5.49 µM in data set [3].
For `CCN(CC)CCCC(C)Nc1ccnc2cc(Cl)ccc12` (stereo not drawn) [CHLOROQUINE], the “Ratio EC50” value in data set [1] was 1.3. Further, the EC50 worked out at 18.8 µM in data set [2] and 23.8 µM in data set [3].
The corresponding values for `NC[C@@H]1O[C@H](O[C@H]2[C@@H](O)[C@H](O[C@@H]3[C@@H](O)[C@H](N)C[C@H](N)[C@H]3O[C@H]3O[C@H](CO)[C@@H](O)[C@H](O)[C@H]3N)O[C@@H]2CO)[C@H](N)[C@@H](O)[C@@H]1O` [PAROMOMYCIN] are 1, 4.29 µM and 3.98 µM.
Regarding `COc1cccc2c1C(=O)c1c(O)c3c(c(O)c1C2=O)C[C@@](O)(C(C)=O)C[C@@H]3O[C@H]1C[C@H](N)[C@H](O)[C@H](C)O1` [DAUNORUBICIN], in data set [1], the “Ratio EC50” value came to 1.7. In addition, the EC50 stood at 0.22 µM in data set [2] and 0.38 µM in data set [3].
For the compound `CCCCCCCCCCCCCCCCOP(=O)([O-])OCC[N+](C)(C)C` [MILTEFOSINE], in data set [1], the “Ratio EC50” value was found to be 1.5. For the same compound, the EC50 in data set [2] worked out at 17.7 µM; in data set [3], 25.7 µM.
